From ChEMBL document CHEMBL4251739, “Rhodanine as a Potent Scaffold for the Development of Broad-Spectrum Metallo-β-lactamase Inhibitors” (ACS Med Chem Lett, 2018) come the findings set out here.

For data set [1], the system named is Bacteria. The data set is described as follows: Inhibition of bacterial NDM1 expressed in Escherichia coli DH10B assessed as potentiation of cefazolin-induced antibacterial activity by measuring fold reduction in cefazolin MIC at 32 ug/ml after 16 hrs by broth micro-dilution method relative to cefazolin alone. (In broth dilution the organism is exposed to a series of concentrations in liquid medium.)

A short description of data set [2]: Inhibition of bacterial L1 expressed in Escherichia coli BL21(DE3) using cefazolin as substrate by spectrometric method. More on the design: species or system Bacteria. The essentials: (§1)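 Purified enzymes, overexpressed and purified by earlier methods, assayed under steady-state conditions by UV spectrometry in 50 mM Tris, pH 7.0. Substrate for NDM-1, VIM-2 and L1 was cefazolin (50 µM), read at 262 nm. Substrate for ImiS was imipenem (60 µM), read at 300 nm. Inhibitor varied 0–50 µM; IC50 is the concentration giving 50% loss of activity.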

In data set [3] the test system is Bacteria. The data set is described as follows: Inhibition of bacterial L1 expressed in Escherichia coli DH10B assessed as potentiation of cefazolin-induced antibacterial activity by measuring cefazolin MIC at 32 ug/ml after 16 hrs by broth micro-dilution method (reference value: 32 ug/ml). The procedure, abridged: (§2)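 Dose-dependent cefazolin MIC assay against E. coli DH10B expressing L1 from a pBCSK plasmid, with varied inhibitor doses up to 256 µg/mL. Fold decrease in MIC was taken relative to cefazolin alone. Medium pH was monitored during the assay.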

A short description of data set [4]: Inhibition of bacterial NDM1 expressed in Escherichia coli BL21(DE3) using cefazolin as substrate by spectrometric method. Details: species or system Bacteria. The procedure, abridged:
as §1

Data set [5] deals with Bacteria. Put plainly: Inhibition of bacterial L1 expressed in Escherichia coli DH10B assessed as potentiation of cefazolin-induced antibacterial activity by measuring fold reduction in cefazolin MIC at 256 ug/ml after 16 hrs by broth micro-dilution method relative to cefazolin alone. The essentials:
as §2

Data set [6] relates to Escherichia coli. Put plainly: Toxicity against Escherichia coli DH10B expressing bacterial L1 up to 256 ug/ml after 16 hrs by broth micro-dilution method. The settings on record: in vivo. Format: organism-based, K-12 substr. DH10B. The essentials:
(§3)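 Compounds alone, at the same doses used in the MIC potentiation assays, tested for antibacterial effect against E. coli with and without MβL expression.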

Data set [7] has as its system Bacteria. The data set is described as follows: Inhibition of bacterial VIM2 expressed in Escherichia coli DH10B assessed as potentiation of cefazolin-induced antibacterial activity by measuring cefazolin MIC at 32 ug/ml after 16 hrs by broth micro-dilution method (reference value: 512 ug/ml).
Data set [8] deals with Escherichia coli. Put plainly: Toxicity against Escherichia coli DH10B up to 256 ug/ml after 16 hrs by broth micro-dilution method. It counts as organism-based, K-12 substr. DH10B. Particulars: in vivo. The essentials:
as §3

Data set [9] is described as follows: Inhibition of bacterial ImiS expressed in Escherichia coli BL21(DE3) using imipenem as substrate by spectrometric method. Details: species or system Bacteria. The essentials:
as §1

For data set [10], the system named is Bacteria. The data set is described as follows: Inhibition of bacterial L1 expressed in Escherichia coli DH10B assessed as potentiation of cefazolin-induced antibacterial activity by measuring fold reduction in cefazolin MIC at 32 ug/ml after 16 hrs by broth micro-dilution method relative to cefazolin alone. The essentials:
as §2

The subject of data set [11] is Bacteria. The data set is described as follows: Inhibition of bacterial L1 expressed in Escherichia coli DH10B assessed as potentiation of cefazolin-induced antibacterial activity by measuring cefazolin MIC at 128 ug/ml after 16 hrs by broth micro-dilution method (reference value: 32 ug/ml). The essentials:
as §2

The test system of data set [12] is Bacteria. Put plainly: Inhibition of bacterial L1 expressed in Escherichia coli DH10B assessed as potentiation of cefazolin-induced antibacterial activity by measuring cefazolin MIC at 256 ug/ml after 16 hrs by broth micro-dilution method (reference value: 32 ug/ml). The essentials: as §2
Data set [13] deals with Bacteria. The data set is described as follows: Inhibition of bacterial L1 expressed in Escherichia coli DH10B assessed as potentiation of cefazolin-induced antibacterial activity by measuring cefazolin MIC at 16 ug/ml after 16 hrs by broth micro-dilution method (reference value: 32 ug/ml). The essentials: as §2
Data set [14] relates to Bacteria. Put plainly: Inhibition of bacterial NDM1 expressed in Escherichia coli DH10B assessed as potentiation of cefazolin-induced antibacterial activity by measuring cefazolin MIC at 32 ug/ml after 16 hrs by broth micro-dilution method (reference value: 8 ug/ml).
Data set [15] in a line: Cytotoxicity against mouse L929 cells assessed as cell viability up to 200 uM after 48 hrs by CCK8 assay relative to control. It counts as cell-based. The settings on record: read-out: Activity. The procedure, abridged: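 Mouse fibroblast L929 cells exposed to inhibitors at 12.5, 25, 50, 100, 200 and 400 µM working concentrations; percentage of cells maintaining viability measured.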

Data set [16] deals with Bacteria. The data set is described as follows: Inhibition of bacterial ImiS expressed in Escherichia coli DH10B assessed as potentiation of imipenem-induced antibacterial activity by measuring imipenem MIC at 32 ug/ml after 16 hrs by broth micro-dilution method (reference value: 2 ug/ml).
Data set [17] has as its system Bacteria. The data set is described as follows: Inhibition of bacterial L1 expressed in Escherichia coli DH10B assessed as potentiation of cefazolin-induced antibacterial activity by measuring decrease in cefazolin MIC after 16 hrs by broth micro-dilution method. The procedure, abridged:
as §2

For data set [18], the system named is Bacteria. The data set is described as follows: Inhibition of bacterial L1 expressed in Escherichia coli DH10B assessed as potentiation of cefazolin-induced antibacterial activity by measuring cefazolin MIC at 64 ug/ml after 16 hrs by broth micro-dilution method (reference value: 32 ug/ml). The procedure, abridged: as §2
Data set [19] has as its system Bacteria. Put plainly: Inhibition of bacterial VIM2 expressed in Escherichia coli DH10B assessed as potentiation of cefazolin-induced antibacterial activity by measuring fold reduction in cefazolin MIC at 32 ug/ml after 16 hrs by broth micro-dilution method relative to cefazolin alone.
A short description of data set [20]: Inhibition of bacterial VIM2 expressed in Escherichia coli BL21(DE3) using cefazolin as substrate by spectrometric method. More on the design: species or system Bacteria. The procedure, abridged:
as §1

Data set [21] relates to Bacteria. The data set is described as follows: Inhibition of bacterial NDM1 expressed in Escherichia coli BL21(DE3) at 20 uM using cefazolin as substrate by spectrometric method relative to control.
The subject of data set [22] is Bacteria. Put plainly: Inhibition of bacterial VIM2 expressed in Escherichia coli BL21(DE3) at 4 uM using cefazolin as substrate by spectrometric method relative to control.
In data set [23] the test system is Bacteria. Put plainly: Inhibition of bacterial L1 expressed in Escherichia coli BL21(DE3) at 0.8 uM using cefazolin as substrate by spectrometric method relative to control.
For data set [24], the system named is Bacteria. The data set is described as follows: Inhibition of bacterial ImiS expressed in Escherichia coli BL21(DE3) at 40 uM using imipenem as substrate by spectrometric method relative to control.
Data set [25] concerns Bacteria. The data set is described as follows: Inhibition of bacterial VIM2 expressed in Escherichia coli BL21(DE3) at 50 uM using cefazolin as substrate by spectrometric method relative to control.
Data set [26] relates to Bacteria. The data set is described as follows: Inhibition of bacterial ImiS expressed in Escherichia coli BL21(DE3) at 50 uM using imipenem as substrate by spectrometric method relative to control.
Data set [27] has as its system Bacteria. The data set is described as follows: Inhibition of bacterial NDM1 expressed in Escherichia coli BL21(DE3) at 50 uM using cefazolin as substrate by spectrometric method relative to control.
Data set [28] is described as follows: Stability of the compound in pH 7 Tris buffer at 50 uM after 24 hrs by UV-Vis spectra analysis. It counts as physicochemical. Particulars: pH 7, 24 h. The essentials: (§4)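 Compound at 50 µM held in MES (pH 5.5, 6.0, 6.5), in Tris (pH 7.0–8.5), or in Tris pH 7.0 containing L1. Absorbance change at 401 nm followed over 24 h.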
Data set [29] is described as follows: Stability of the compound in pH 7 Tris buffer at 50 uM after 24 hrs in presence of bacterial L1 by UV-Vis spectra analysis. Particulars: pH 7, 24 h. It counts as ADME. The essentials: as §4
Data set [30] can be described thus: Stability of the compound in pH 6 to 6.5 MES buffer at 50 uM after 24 hrs by UV-Vis spectra analysis. Particulars: pH 6, 24 h. Format: physicochemical. The procedure, abridged:
as §4

Consider `O=C(O)c1ccc(N2C(=O)/C(=C/c3ccc([N+](=O)[O-])cc3[N+](=O)[O-])SC2=S)cc1`, for which the fold change (FC) in the data set on Bacteria [1] is 4 to 8; in the data set with Bacteria [5] it was 32; in the data set with Bacteria [10], 8; with Bacteria [19], 4. Further, the 50% inhibitory concentration (IC50) in [2] is 20 nM; in data set [4] it was 6.7 µM; in data set [9], 15.9 µM; in [20] it was 3.9 µM. Besides, the MIC in the data set on Bacteria [3] is 4 µg/mL; in the data set on Bacteria [7], 128 µg/mL; in the data set on Bacteria [11], 2 µg/mL; with Bacteria [12], 1 µg/mL; in the data set with Bacteria [13], 8 µg/mL; in the data set on Bacteria [14] it was 1 µg/mL. For the same compound, the MIC with Bacteria [16] turned out to be 1 µg/mL; in the data set on Bacteria [18], 2 µg/mL. Also, the Activity entry in the data set on Escherichia coli [6] and in the data set on Escherichia coli [8] was “Non-Toxic” in each case. In addition, the viability at 48 h in data set [15] was over 80%. For the same compound, in the data set with Bacteria [17], the inhibition result is “Dose-dependent effect”.

For the compound `O=C(O)c1ccc(N2C(=O)/C(=C/c3ccc(Cl)cc3)SC2=S)cc1`, the fold change (FC) was 4 to 8 with Bacteria [1] and 4 in the data set on Bacteria [19]. The IC50 in data set [2] was determined as 70 nM; in data set [4], 12.2 µM; in [9] it was 7.7 µM; in data set [20], 3.6 µM. Moreover, the MIC with Bacteria [3] was 8 µg/mL; with Bacteria [7], 128 µg/mL; in the data set on Bacteria [14], 1 µg/mL; with Bacteria [16] it was 1 µg/mL.

As for `O=C(O)c1ccc(N2C(=O)/C(=C/c3ccccc3[N+](=O)[O-])SC2=S)cc1`, the IC50 in data set [2] came to 50 nM; in data set [4], 1.31 µM; in [9] it was 3 µM; in data set [20] it was 0.19 µM. Besides, the inhibition was over 95% in the data set with Bacteria [21]; over 95% in the data set with Bacteria [22]; over 95% with Bacteria [23]; over 95% in the data set with Bacteria [24]; “Dose-dependent effect” in the data set with Bacteria [17]. The MIC in the data set with Bacteria [3] stood at 4 µg/mL; with Bacteria [7], 128 µg/mL; in the data set with Bacteria [11], 2 µg/mL; in the data set on Bacteria [12], 2 µg/mL; with Bacteria [13] it was 16 µg/mL; in the data set with Bacteria [14], 4 µg/mL. Also, the MIC with Bacteria [16] stood at 1 µg/mL; with Bacteria [18], 4 µg/mL. The fold change (FC) with Bacteria [5] was found to be 16; with Bacteria [10], 8; with Bacteria [19], 4. Besides, the Activity entry with Escherichia coli [6] and in the data set with Escherichia coli [8] was “Non-Toxic” in each case. Also, in data set [15], the viability at 48 h stood at 80%.

Turning to `O=C(O)CN1C(=O)/C(=C/c2ccc([N+](=O)[O-])cc2[N+](=O)[O-])SC1=S`, inhibition in data set [2] was half-maximal at 100 nM (IC50). Besides, the inhibition in the data set with Bacteria [25], in the data set on Bacteria [26] and in the data set on Bacteria [27] was under 50% in each case. For the same compound, the MIC in the data set on Bacteria [3] was determined as 4 µg/mL; with Bacteria [7], 512 µg/mL; in the data set with Bacteria [14], 8 µg/mL; in the data set with Bacteria [16], 1 µg/mL. Further, the fold change (FC) in the data set with Bacteria [10] is 8. Further, the viability at 48 h in data set [15] came out at 80%.

On to `O=C(O)CN1C(=O)/C(=C/c2ccccc2[N+](=O)[O-])SC1=S`, for which the concentration for half-maximal inhibition (IC50) was determined as 220 nM in data set [2], 27.4 µM in data set [4] and 16.8 µM in [20]. Further, the MIC amounted to 4 µg/mL with Bacteria [3], 256 µg/mL in the data set on Bacteria [7], 4 µg/mL in the data set with Bacteria [14] and 2 µg/mL in the data set on Bacteria [16]. Also, the fold change (FC) in the data set on Bacteria [10] came out at 8. Moreover, the inhibition in the data set on Bacteria [26] was under 50%. In data set [15], the viability at 48 h was 80%.

On to `COc1ccc(/C=C2\SC(=S)N(c3ccc(C(=O)O)cc3)C2=O)cc1`, for which the fold change (FC) with Bacteria [1] was 4 to 8; in the data set on Bacteria [10], 8. The Stability result in data set [28], in data set [29] and in data set [30] was “Stable” in each case. Besides, the values for the IC50 in [2], in data set [4] and in [9] were 310 nM, 12 µM and 15 µM, respectively. Moreover, in the data set with Bacteria [25], the inhibition was under 50%. Further, the MIC in the data set on Bacteria [3] is 4 µg/mL; in the data set on Bacteria [7], over 512 µg/mL; in the data set with Bacteria [14] it was 2 µg/mL; in the data set with Bacteria [16], 0.5 µg/mL.

A word on the IC50: it is the point on the concentration scale where inhibition reaches its midpoint. The low end stands for inhibition by little substance, the high end for a need for much substance. The inhibition is the change of the read-out against control, counted positive when it falls.
